A selection: hits, their analogues and other compounds. The true share with any hit is near 1.9%.
DNA FID counter-1 – fluorescent intercalator displacement, NS3 helicase counter-screen; DNA fluorescent intercalator displacement, fluorescence; 0.17% of 290,000 active; inhibition, % at 7.9 µM;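 also: 0% = vehicle and 100% = reference compound; higher means more ethidium bromide displaced from hairpin DNA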
core dimer inh – HCV core protein dimerization inhibition. TR-FRET GST/Flag-core106 dimerization, 1536-well. inhibition, % at 5 µM. 0.33% of 300,000 active. AID 1899;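 active = inhibition above the mean of all tested compounds plus 3 SD, set per screening campaign, cut at about 45% in these data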
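Material: Tagged HCV core106 pair (GST and Flag) | Amount: GST-core106 13.5 nM, Flag-core106 17 nM | Medium: KF-containing HEPES buffer, pH 7.45, DTT, CHAPS, BSA | Reagent: Eu donor and XL665 acceptor anti-tag antibodies | Schedule: 4 h at 22.5 °C | Technique: Time-resolved FRET, ex 340 nm, em 617 and 671 nm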
GPR7 antag – human neuropeptides B/W receptor 1 antagonism. GPR7-expressing cells, fluorescence antagonist assay. inhibition, % at 4.4 µM. P48145. AID 1861. 1.1% of 290,000 active; in the data active = inhibition above about 16%, passing the limit was not always enough;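 also: cells stimulated with the agonist NPW; 0% = agonist with vehicle and 100% = vehicle without agonist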
pCIP destab – p/CIP protein destabilization | Q05BA5 | 0.01% of 290,000 active | F442A p/CIP-EGFP cells, EGFP fluorescence, 16 h | decrease of EGFP signal, % at 10 µM;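 active = EGFP signal decrease of at least 30% at 10 µM or well 3 SD below plate mean, unless failing retest; inactive = the rest, including hits failing retest or dose response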
Target sequence (Q05BA5 1-1403): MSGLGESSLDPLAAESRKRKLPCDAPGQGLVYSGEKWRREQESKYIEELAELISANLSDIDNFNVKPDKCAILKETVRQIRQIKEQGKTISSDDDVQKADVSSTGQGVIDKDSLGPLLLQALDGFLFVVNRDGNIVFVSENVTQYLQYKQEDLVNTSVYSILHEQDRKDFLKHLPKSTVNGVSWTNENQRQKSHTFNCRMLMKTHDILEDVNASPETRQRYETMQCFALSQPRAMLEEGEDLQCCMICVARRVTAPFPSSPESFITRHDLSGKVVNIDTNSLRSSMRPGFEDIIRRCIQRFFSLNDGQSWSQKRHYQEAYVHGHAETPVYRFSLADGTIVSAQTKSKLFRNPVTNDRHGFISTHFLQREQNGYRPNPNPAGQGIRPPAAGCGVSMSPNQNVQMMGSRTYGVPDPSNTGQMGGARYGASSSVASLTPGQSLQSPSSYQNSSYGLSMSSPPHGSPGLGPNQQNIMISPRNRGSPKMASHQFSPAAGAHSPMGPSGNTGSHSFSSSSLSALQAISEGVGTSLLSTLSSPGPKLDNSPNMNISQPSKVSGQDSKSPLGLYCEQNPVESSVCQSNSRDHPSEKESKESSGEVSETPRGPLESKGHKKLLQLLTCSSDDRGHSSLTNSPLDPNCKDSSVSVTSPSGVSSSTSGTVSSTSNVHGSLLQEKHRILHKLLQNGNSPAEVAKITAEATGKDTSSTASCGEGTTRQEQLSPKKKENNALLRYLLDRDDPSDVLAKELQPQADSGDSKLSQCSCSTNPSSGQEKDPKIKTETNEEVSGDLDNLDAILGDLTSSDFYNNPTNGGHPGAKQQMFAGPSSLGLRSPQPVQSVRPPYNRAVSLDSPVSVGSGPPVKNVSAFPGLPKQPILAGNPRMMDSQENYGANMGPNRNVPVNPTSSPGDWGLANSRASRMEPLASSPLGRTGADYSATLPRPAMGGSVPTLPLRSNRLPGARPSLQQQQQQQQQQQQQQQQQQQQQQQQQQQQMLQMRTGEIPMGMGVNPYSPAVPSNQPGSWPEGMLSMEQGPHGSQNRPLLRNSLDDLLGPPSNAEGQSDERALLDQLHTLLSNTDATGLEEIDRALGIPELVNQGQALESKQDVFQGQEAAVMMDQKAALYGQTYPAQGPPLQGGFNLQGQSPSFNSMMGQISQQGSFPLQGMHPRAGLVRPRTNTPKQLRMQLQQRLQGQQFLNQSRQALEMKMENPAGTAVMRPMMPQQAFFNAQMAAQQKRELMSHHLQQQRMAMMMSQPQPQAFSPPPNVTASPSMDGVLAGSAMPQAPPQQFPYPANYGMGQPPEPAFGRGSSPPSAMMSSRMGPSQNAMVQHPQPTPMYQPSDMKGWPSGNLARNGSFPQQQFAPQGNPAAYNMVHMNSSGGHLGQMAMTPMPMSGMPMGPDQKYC
HCV NS3 hel inh – HCV NS3 helicase inhibition | NS3 helicase DNA unwinding, Cy5 molecular beacon fluorescence | inhibition, % at 10.9 µM | 0.56% of 290,000 active | AID 1800;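 active = inhibition above the mean of all tested compounds plus 3 SD, set per campaign, cut at about 35% in these data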;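 also: 0% = DMSO wells and 100% = thioflavine S control wells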
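Assay system – hepatitis C virus NS3 helicase domain fragment enzyme · Buffer or medium – MOPS pH 6.5, MgCl2, DTT, Tween20, BSA · Reagent – Cy5/quencher beacon DNA duplex and ATP to start · Compound – single 10.9 µM dose · Timing – 1 h at 25 °C · Technique – Cy5 beacon fluorescence read at start and 1 h · Measure – % inhibition of unwinding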
NS3 hel confirm – HCV NS3 helicase inhibition, confirmation assay | shares compounds with HCV NS3 hel inh | NS3 helicase DNA unwinding, Cy5 molecular beacon fluorescence | inhibition, % at 10.9 µM | 31% of 1,600 active;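 active = inhibition above the mean of all tested compounds plus 3 SD, cutoff set per campaign, cut at about 36% in these data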
DNA FID counter-2 – displaces DNA intercalator in HCV helicase counter-screen. shares compounds with HCV NS3 hel inh. DNA fluorescent intercalator displacement, fluorescence. inhibition, % at 7.9 µM. 4% of 1,600 active. AID 1945;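 also: 0% = vehicle and 100% = reference compound; higher means more displacement of ethidium bromide from the DNA hairpin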
DNA FID DR – displaces fluorescent intercalator from DNA, HCV helicase counter-screen | IC50, µM | fluorescent intercalator displacement from DNA, fluorescence | shares compounds with HCV NS3 hel inh | 120 tested, under 10 active; call rule not given here
Starred values were filed as active, the others as inactive; i = inactive; nt = no result given. Rule as the data show it, unless noted: active = inhibition above about 37%; inactive = the rest.

SMILES	DNA FID counter-1	core dimer inh	GPR7 antag	pCIP destab	HCV NS3 hel inh	NS3 hel confirm	DNA FID counter-2	others
COc1ccc(N2CCN(C(=O)COC(=O)c3cnccn3)CC2)cc1	nt	-7.2	nt	nt	nt	nt	nt
COc1ccc(NC(=O)Cc2nnc(SCC(=O)NC3=NCCS3)n2C)cc1	-11.9	4.8	-7.8	-1.6	4.8	nt	nt
NC(=S)N/N=C\c1c(OCc2ccccc2Cl)ccc2ccccc12	-18.9	5.1	-10.2	2.8	36.3*	12.4	-21.0
CCOc1cccc(C(=O)Nc2ccc3oc(Cc4ccc(Cl)cc4)nc3c2)c1	-10.3	7.8	1.5	-16.7	6.4	nt	nt
COCc1c(Br)c(C)nc(OCC(=O)N/N=C/c2cc(C)n(-c3ccc([N+](=O)[O-])cc3)c2C)c1C#N	-1.6	48.3*	-3.4	-6.3	0.4	nt	nt
COc1ccc(NC(=O)CN(C)C(=O)c2cccc(S(=O)(=O)N3CCN(C)CC3)c2)cc1	nt	1.4	nt	nt	nt	nt	nt
O=C1OC(/C=C/c2ccc(Cl)cc2)=NC/1=C/c1ccco1	-16.9	20.5	-14.9	4.4	40.8*	-1.9	2.6
CCN(CC)c1ccc(C=Nc2ccc(N(C)C)cc2)c(O)c1	-2.7	-25.6	12.4	1.0	36.8*	3.2	5.0
O=C(NCCN1CCc2ccccc2C1)C1CCN(S(=O)(=O)N2CCCCC2)CC1	3.4	1.1	20.1*	-2.9	-13.0	nt	nt
C=CCN(C(=O)c1ccc(Cl)cc1)c1ccccc1C(=O)NCC(=O)O	-7.4	2.3	-18.2	-1.8	-2.9	nt	nt
CC(C)N1C(=O)CC(Nc2cccc3cccc(N)c23)C1=O (configuration not stated)	-7.7	nt	-9.0	-6.4	40.0*	-15.5	9.6
O=C(/C=C/c1ccco1)N1CCc2ccccc21	-10.2	4.8	1.2	-43.4	10.2	nt	nt
Cc1ccc(-c2csc(N/N=C/c3ccco3)n2)c(C)c1	-4.3	2.3	-15.0	-8.2	39.7*	-9.6	10.1
O=C(OC(C(=O)NC1CCCCC1)c1ccc(C(F)(F)F)cc1)c1ccco1 (configuration not stated)	nt	0.3	nt	nt	nt	nt	nt
COc1cccc(C(=O)Nc2cc(-c3cn4cccnc4n3)ccc2C)c1	-9.6	-1.0	-11.0	2.9	-4.7	nt	nt
O=C1Cc2ccccc2C(=O)N1c1cccc(Cl)c1	-21.0	-5.1	-15.5	-22.9	36.8*	-18.6	19.0
Oc1c(/C=C/C=C/C=Nc2ccccc2)sc(=S)n1Cc1ccccc1	-10.6	50.4*	-8.1	-4.4	44.4*	64.6*	32.9	DNA FID DR=i
COc1cccc(NC(=O)N2CCC(NC(=O)C3CCCCC3)CC2)c1	-22.8	0.3	-6.4	38.2	4.4	nt	nt
CC1=NN(c2ccc(C)c(C)c2)C(=O)/C1=C\C=C\c1ccc([N+](=O)[O-])o1	-6.1	62.7*	3.5	-8.1	39.9*	15.0	33.2
O=C1C(Cl)=C(Nc2ccc3cn[nH]c3c2)C(=O)c2ccccc21	9.8	-21.8	40.7*	59.2*	15.4	nt	nt
O=c1nc2s/c(=C\c3ccco3)c(=O)n2nc1Cc1ccc(F)cc1	-12.2	37.2	2.2	-5.0	47.2*	9.3	5.2
O=C(CCc1nnc2ccc(N3CCCC3)nn12)Nc1ccc(F)c(F)c1	-28.8	-2.5	-0.2	-8.9	1.4	nt	nt
Cc1cccn2c(=O)nc(SCC(=O)NC3CCCCC3)nc12	nt	-2.8	nt	nt	nt	nt	nt
O=C(CN1CCC(c2nc3ccccc3s2)CC1)N1CCCCC1	-3.3	-3.0	-4.2	-9.2	7.0	nt	nt
O=C(O)c1ccc(N/N=C/c2ccc(-c3ccc(Cl)cc3Cl)o2)cc1	-15.2	15.4	-5.3	-6.1	36.3*	52.6*	17.3
SMILES	DNA FID counter-1	core dimer inh	GPR7 antag	pCIP destab	HCV NS3 hel inh	NS3 hel confirm	DNA FID counter-2	others
O=Cc1ccc(N2Cc3ccccc3C2)cc1	-2.1	38.7	-11.4	3.7	-5.7	nt	nt
Cc1c(NC(=O)COC(=O)c2ncc(Cl)c(Cl)c2Cl)c(=O)n(-c2ccccc2)n1C	nt	-3.7	nt	nt	nt	nt	nt
Cc1[nH]c(=O)[nH]c(=O)c1S(=O)(=O)Nc1ccc(F)c([N+](=O)[O-])c1	-0.2	nt	-5.7	-9.0	1.4	nt	nt
O=S(=O)(Cc1ccco1)Cc1nc(-c2ccc(Cl)cc2)cs1	-19.0	-0.4	6.7	11.1	43.2*	-14.5	-8.1
COCCNC(=O)NC12CC3(C)CC(C)(CC(C)(C3)C1)C2	-26.0	-2.1	19.4	7.1	17.1	nt	nt
Cc1ccc(S(=O)(=O)NNC(=O)Nc2ccc(C)c(C)c2)c(C)c1	-23.3	0.2	-7.7	-3.9	3.8	nt	nt
CCCCNC(=O)CC1N=C2c3ccccc3N=C(SCC(=O)Nc3cccc(OC)c3)N2C1=O (configuration not stated)	-23.6	-1.5	-1.0	-5.2	-5.1	nt	nt
COc1ccc(Cl)cc1S(=O)(=O)N1CCC(C(=O)NC2CC2)CC1	-9.6	-3.4	-9.2	-16.0	-22.6	nt	nt
CCn1c(=O)c(CCC(=O)NCC2CCCO2)c(C)c2c(C)nn(-c3ccccc3)c21 (configuration not stated)	-48.4	-26.4	-15.8	-10.0	-2.7	nt	nt
Cc1ccc(C(c2cc(Cl)c3cccnc3c2O)N2CCN(C)CC2)cc1 (configuration not stated)	-14.9	-5.1	3.3	-0.4	41.8*	69.7*	66.7*
CCN(CC)P(=O)(Nc1ccc(C)cc1Br)c1ccc(N(C)C)cc1NC(=O)c1ccco1 (configuration not stated)	-17.3	18.0	-7.3	-6.4	-8.2	nt	nt
CCOc1ccc(-n2nc3cc(C)c(N)cc3n2)cc1	-8.5	22.8	1.3	9.5	63.3*	-9.2	-0.1
COC(=O)[C@@]1(Cc2ccc(F)cc2)[C@H]2c3cc(C(=O)N4CCCC4)n(CCCNc4ncc(C(F)(F)F)cc4Cl)c3C[C@H]2CN1C(=O)c1ccccc1	-50.7	23.9	6.1	-5.4	-50.0	nt	nt
CC(C)CCN(C(=O)CNC(=O)c1ccco1)C(C(=O)NC1CCCCC1)c1cccnc1 (configuration not stated)	-32.4	2.7	-2.4	4.8	2.3	nt	nt
O=C(COc1ccc(-c2ccccc2)cc1)N/N=C/c1cc(O)ccc1Br	-16.9	8.7	-10.9	10.2	37.5*	-2.1	-19.2
O=C1ON=C(c2ccccc2)/C1=C/c1ccc(O)c(O)c1	-6.3	10.6	-8.7	3.8	46.4*	16.5	4.3
COc1ccc(-c2nc(=S)c3c([nH]2)Oc2ccc(C)cc2C3)cc1O	-25.5	-4.5	-5.3	-3.1	52.9*	11.6	-16.2
COc1ccc(C(=O)NCCS(=O)(=O)N2CCOCC2)cc1	nt	-5.9	nt	nt	nt	nt	nt
O=C(CCN1C(=O)/C(=C/c2ccco2)SC1=S)Nc1ccc(O)cc1C(=O)O	10.2	nt	-7.6	-1.5	41.7*	65.7*	13.1

High-throughput results: PubChem BioAssay, several laboratories
